Activity calls are given as the source filed them. No cut-off for these calls is given here.
Key:
Epilachna [1] = test: Antifeedant activity against third-instar larval stage of Epilachna paenulata infested cucurbita maxima leaves assessed as increase in larval mortality measured at 96 hr by no choice leaf disk assay; format: functional
Summary of the method: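 Same no-choice setup (four third-instar larvae per dish, treated C. maxima leaves renewed every 48 h, six replicates, mortality scored every 24 h). LD50 derived by probit analysis of mortality at 96 h.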

Epilachna [2] = test: Antifeedant activity against third-instar larval stage of Epilachna paenulata infested cucurbita maxima leaves assessed as decrease in food consumption at 0.25 to 4 ug/cm2 measured after 6 days by no choice leaf disk assay relative to untreated control; format: functional, organism-based
Summary of the method: (§1)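 No-choice test: four third-instar E. paenulata larvae per Petri dish fed C. maxima leaves (renewed every 48 h) with known amounts of compound or solvent applied by syringe. Six replicates per treatment, plus unfed starved controls. Leaf consumption, body weight and mortality recorded every 24 h.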

Epilachna [3] = test: Antifeedant activity against third-instar larval stage of Epilachna paenulata infested cucurbita maxima leaves assessed as decrease in food consumption at 0.25 to 4 ug/cm2 measured after 48 hr by no choice leaf disk assay relative to untreated control; format: functional, organism-based; summary of the method: as §1
Epilachna [4] = test: Antifeedant activity against third-instar larval stage of Epilachna paenulata infested cucurbita maxima leaves assessed as decrease in food consumption at 0.25 to 4 ug/cm2 measured after 24 hr by no choice leaf disk assay relative to untreated control; format: functional, organism-based; summary of the method: as §1
Epilachna [5] = test: Antifeedant activity against third-instar larval stage of Epilachna paenulata infested cucurbita maxima leaves assessed as feeding reduction after 24 hr by leaf disk choice assay; format: functional
Summary of the method: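 Leaf-disk choice test: two C. maxima seedling cotyledons in a Petri dish under a glass disk with two 1 cm² holes. One third-instar larva placed equidistant from treated and solvent-control disks, fed 24 h. Area eaten estimated visually by quarters, always by the same operator. AI% = (1 − T/C) × 100; Wilcoxon signed paired rank test, α = 0.05.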

Epilachna [6] = test: Antifeedant activity against third-instar larval stage of Epilachna paenulata infested cucurbita maxima leaves assessed as larval mortality at 0.25 to 4 ug/cm2 measured after 24 hr by no choice leaf disk assay relative to untreated control; format: functional; summary of the method: as §1
Epilachna [7] = test: Antifeedant activity against third-instar larval stage of Epilachna paenulata infested cucurbita maxima leaves assessed as decrease in larval weight gain at 0.25 to 4 ug/cm2 measured after 144 hr by no choice leaf disk assay relative to untreated control; format: functional, organism-based; summary of the method: as §1
Epilachna [8] = test: Antifeedant activity against third-instar larval stage of Epilachna paenulata infested cucurbita maxima leaves assessed as decrease in larval weight gain at 1 to 4 ug/cm2 measured after 96 hr by no choice leaf disk assay relative to untreated control; format: functional, organism-based; summary of the method: as §1

| SMILES | LD50 (Epilachna [1]) | Activity (Epilachna [2]) | Activity (Epilachna [3]) | Activity (Epilachna [4]) | ED50 (Epilachna [5]) | mortality (Epilachna [6]) | Activity (Epilachna [7]) | Activity (Epilachna [8]) |
| --- | --- | --- | --- | --- | --- | --- | --- | --- |
| C/C=C(\C)C(=O)O[C@H]1C[C@@H](OC(C)=O)[C@@]2(C(=O)OC)CO[C@H]3[C@@H](O)[C@@](C)([C@]45O[C@@]4(C)[C@@H]4C[C@H]5O[C@@H]5OC=C[C@@]54O)[C@H]4[C@]1(CO[C@]4(O)C(=O)OC)[C@@H]32 [AZADIRACHTIN A] | 1.24 microg/cm2 | Active | Active | inactive | 0.72 microg/cm2 |  |  |  |
| CC(=O)O[C@@H]1C[C@H](O)[C@@]23COC(O)[C@]1(C)[C@@H]2C[C@@H](O)[C@]1(C)[C@@H]3[C@H](O)C(=O)[C@@]2(C)[C@H](c3ccoc3)C[C@H]3O[C@@]312 (stereo partly drawn) [MELIARTENIN] | 0.76 microg/cm2 | Active |  | Active | 0.8 microg/cm2 | 20% | Active | Active |
| CC(=O)O[C@@H]1C[C@H](O)[C@@]23CO[C@@H](O)[C@]1(C)[C@@H]2C[C@@H](O)[C@]1(C)[C@@H]3C(=O)[C@H](OC(C)=O)[C@@]2(C)[C@H](c3ccoc3)C[C@H]3O[C@]321 [TOOSENDANIN] |  |  |  |  | 3.69 microg/cm2 |  |  |  |
